Active and inactive are the calls of the source. No cut-off for these calls is given here.
Experiments:
D(2) dopamine receptor [1] = target: T1, D(2) dopamine receptor (Homo sapiens, UniProt P14416); assay: Antagonist activity at human dopamine D2L receptor expressed in F1pIn CHO cells assessed as inhibition of ERK1/2 phosphorylation incubated for 5 mins by AlphaScreen assay; type: cell-based
Summary of the method: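 Functional affinity (KB) from interaction studies against varying dopamine concentrations, read out as pERK1/2 levels in D2L-FlpIn CHO cells. Data fitted by Gaddum–Schild analysis. Mean of three to four experiments, each run in duplicate.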

D(2) dopamine receptor [2] = target: T1, D(2) dopamine receptor; assay: Displacement of [3H]-raclopride from human dopamine D2L receptor expressed in F1pIn CHO cells after 60 mins by scintillation counting analysis; type: cell-based
Summary of the method: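 Binding in whole D2L-FlpIn CHO cells with [3H]raclopride as radioligand. Mean of three to four experiments, each run in duplicate.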

[3] = target: T2, 5-hydroxytryptamine receptor 2A (Homo sapiens, UniProt P28223); assay: Displacement of [3H]ketanserin from human 5-HT2A receptor expressed in F1pIn CHO cell membranes after 1 hr by scintillation counting method
T2 sequence (P28223 whole entry): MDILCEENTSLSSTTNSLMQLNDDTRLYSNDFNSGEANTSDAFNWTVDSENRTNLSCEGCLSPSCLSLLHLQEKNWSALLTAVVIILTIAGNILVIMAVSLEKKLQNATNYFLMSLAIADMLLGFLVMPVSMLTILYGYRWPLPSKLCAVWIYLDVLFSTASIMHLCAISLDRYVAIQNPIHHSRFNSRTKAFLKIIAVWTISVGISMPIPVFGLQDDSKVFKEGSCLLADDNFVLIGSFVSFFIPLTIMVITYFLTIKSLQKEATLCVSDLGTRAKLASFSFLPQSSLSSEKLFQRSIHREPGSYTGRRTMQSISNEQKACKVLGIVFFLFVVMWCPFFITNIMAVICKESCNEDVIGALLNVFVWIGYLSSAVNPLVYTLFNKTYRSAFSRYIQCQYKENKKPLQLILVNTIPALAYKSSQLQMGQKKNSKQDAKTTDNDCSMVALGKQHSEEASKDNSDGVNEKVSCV
Summary of the method: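 Binding in 5-HT2A-FlpIn CHO cell membranes with [3H]ketanserin as radioligand. Mean of three to four experiments, each run in duplicate.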

[4] = target: Muscarinic acetylcholine receptor M1 (Homo sapiens) (UniProt P11229); assay: Agonist activity at human mAChR1 receptor expressed in F1pIn CHO cells assessed as induction of intracellular calcium mobilization relative to acetylcholine
Muscarinic acetylcholine receptor M1 (Homo sapiens), sequence (P11229 whole entry, looked up): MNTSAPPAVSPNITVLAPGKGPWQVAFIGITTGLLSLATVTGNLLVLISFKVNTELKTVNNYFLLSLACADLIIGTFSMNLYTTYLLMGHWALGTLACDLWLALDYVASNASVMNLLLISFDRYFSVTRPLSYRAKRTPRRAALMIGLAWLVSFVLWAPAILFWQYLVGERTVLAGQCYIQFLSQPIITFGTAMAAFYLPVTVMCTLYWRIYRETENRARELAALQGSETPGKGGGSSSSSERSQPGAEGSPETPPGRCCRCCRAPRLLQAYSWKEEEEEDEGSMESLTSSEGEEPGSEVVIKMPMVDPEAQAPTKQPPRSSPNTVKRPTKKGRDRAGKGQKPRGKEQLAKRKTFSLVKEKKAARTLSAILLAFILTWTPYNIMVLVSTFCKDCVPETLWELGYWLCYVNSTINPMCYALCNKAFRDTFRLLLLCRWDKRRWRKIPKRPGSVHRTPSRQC

[5] = target: T2, 5-hydroxytryptamine receptor 2A; assay: Antagonist activity at human 5-HT2A receptor expressed in F1pIn CHO cells assessed as inhibition of serotonin-induced myo-inositol 1 phosphate accumulation after 1 hr by HTRF assay; type: functional, cell-based
Summary of the method: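 Functional affinity (KB) from interaction studies against varying serotonin concentrations in an IP1 accumulation assay in 5-HT2A-FlpIn CHO cells. Mean of three to four experiments, each run in duplicate.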

[6] = target: Muscarinic acetylcholine receptor M1 (Homo sapiens) (UniProt P11229); assay: Agonist activity at human mAChR1 receptor expressed in F1pIn CHO cells assessed as induction of intracellular calcium mobilization
D(2) dopamine receptor [7] = target: T1, D(2) dopamine receptor; assay: Antagonist activity at human dopamine D2L receptor expressed in F1pIn CHO cells assessed as inhibition of ERK1/2 phosphorylation by time-course assay; type: cell-based
D(2) dopamine receptor [8] = target: T1, D(2) dopamine receptor; assay: Agonist activity at human dopamine D2L receptor expressed in F1pIn CHO cells assessed as […] forskolin-mediated cAMP accumulation incubated for 30 mins by AlphaScreen assay; type: functional, cell-based
Summary of the method: (§1)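 D2L-FlpIn CHO cells. Agonist concentration–response curves were measured for cAMP signalling and for ERK1/2 phosphorylation. Mean of four to six experiments, each run in duplicate.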

D(2) dopamine receptor [9] = target: T1, D(2) dopamine receptor; assay: Agonist activity at human dopamine D2L receptor expressed in F1pIn CHO cells assessed as […] forskolin-mediated cAMP accumulation incubated for 30 mins by AlphaScreen assay relative to ropinirole; type: functional, cell-based
Summary of the method: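 D2L-FlpIn CHO cells, cAMP signalling. Emax is given as a percentage of the maximal response to ropinirole. Mean of four to six experiments, each run in duplicate.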

D(2) dopamine receptor [10] = target: T1, D(2) dopamine receptor; assay: Agonist activity at human dopamine D2L receptor expressed in F1pIn CHO cells assessed as induction of ERK1/2 phosphorylation by time-course assay; type: cell-based
D(2) dopamine receptor [11] = target: T1, D(2) dopamine receptor; assay: Agonist activity at human dopamine D2L receptor expressed in F1pIn CHO cells assessed as induction of ERK1/2 phosphorylation incubated for 5 mins by AlphaScreen assay relative to FBS; type: cell-based
Summary of the method: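 D2L-FlpIn CHO cells, pERK1/2 assay. Emax is given as a percentage of the maximal response to FBS. Mean of four to six experiments, each run in duplicate.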

D(2) dopamine receptor [12] = target: T1, D(2) dopamine receptor; assay: Agonist activity at human dopamine D2L receptor expressed in F1pIn CHO cells assessed as induction of ERK1/2 phosphorylation incubated for 5 mins by AlphaScreen assay; type: cell-based; summary of the method: as §1

T1 sequence (P14416 whole entry): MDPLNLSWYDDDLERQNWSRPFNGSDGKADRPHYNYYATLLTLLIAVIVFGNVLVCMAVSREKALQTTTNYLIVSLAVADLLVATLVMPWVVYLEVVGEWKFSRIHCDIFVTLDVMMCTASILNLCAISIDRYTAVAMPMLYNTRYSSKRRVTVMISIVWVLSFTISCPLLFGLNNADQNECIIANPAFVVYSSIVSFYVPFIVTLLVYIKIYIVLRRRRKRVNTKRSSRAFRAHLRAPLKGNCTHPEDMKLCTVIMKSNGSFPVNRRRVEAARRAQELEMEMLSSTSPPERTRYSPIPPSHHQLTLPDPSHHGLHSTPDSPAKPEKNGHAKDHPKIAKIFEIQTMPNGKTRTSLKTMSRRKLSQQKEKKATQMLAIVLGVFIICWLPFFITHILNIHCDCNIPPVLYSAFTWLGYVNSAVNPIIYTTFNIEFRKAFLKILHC

SMILES	Kb (D(2) dopamine receptor [1]) [nM]	pKb (D(2) dopamine receptor [1])	Ki (D(2) dopamine receptor [2]) [nM]	Ki [3] [nM]	Emax [4]	Kb [5] [nM]	pKb [5]	pEC50 [6]	inhibition (D(2) dopamine receptor [7])	EC50 (D(2) dopamine receptor [8]) [nM]	Emax (D(2) dopamine receptor [9]) [%]	Activity (D(2) dopamine receptor [10])	Emax (D(2) dopamine receptor [11]) [%]	EC50 (D(2) dopamine receptor [12]) [nM]
O=C(Cc1ccccc1)NC1CCN(CCCN2C(=O)COc3ccccc32)CC1	2090	5.68	834	1040	101%	1570	5.8							
COc1ccccc1N1CCN(CCCN2C(=O)COc3ccccc32)CC1	7.8	8.11	42.7	275	inactive	578	6.24	inactive	Active					
O=C1COc2ccccc2N1CCCN1CCN(c2cccc(Cl)c2Cl)CC1	99	7	273	75.8	inactive	1860	5.73	inactive	Active					
O=C1COc2ccccc2N1CCCN1CCN(c2cccc3[nH]c(=O)oc23)CC1			1.7	568	inactive	1140	5.94	inactive		0.096	97	Active	26	0.64
O=C1COc2ccccc2N1CCCN1CCC(c2noc3cc(F)ccc23)CC1	1.2	8.91	3.2	2.7	inactive	21.2	7.67	inactive	Active					
O=C1COc2ccccc2N1CCCN1CCN(c2nsc3ccccc23)CC1	7	8.16	17.7	5.8		235	6.63		Active					
